Most compounds without a hit are left out; they make up all but 3.5% or so of the library.
FXIIa inh: inhibitors of human coagulation factor XIIa; P00748; purified FXIIa, Boc-QGR-AMC fluorogenic substrate, 2 h; inhibition, % at 5 µM; hit rate 0.3% among 220,000; AID 800; in the data active means inhibition above about 40%;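 further: 0% = enzyme with no compound and 100% = blank without enzyme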
FXIa inh 1536: factor XIa (human) inhibition. P03951. purified FXIa, Boc-Glu-Ala-Arg-AMC fluorogenic substrate. inhibition, % at 5 µM. hit rate 0.14% among 220,000;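 active means inhibition of at least 40%; inactive means inhibition below 40%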;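 further: fluorescence of freed AMC excited at 355 nm; 0% = enzyme without compound and 100% = no enzyme blank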
STAT3 act: increases IL-6 driven STAT3 reporter signal. U3A cells, IL-6 STAT3-luciferase reporter, luminescence; 100% = signal with IL-6 EC80 alone. activation (% of control), % at 5.6 µM. hit rate 0.91% among 190,000;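 active means activation above the screen-wide mean of compound activation plus 3 SD, cut at about 130% in these data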;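 further: 0% = background luminescence of wells with medium and substrate only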
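Material: STAT3-luciferase reporter U3A cells. Controls: IL-6-treated wells, 100% activation. Read-out: % activation versus median of IL-6-stimulated wells. Probe or stimulus: IL-6 stimulus at 33 ng/mL final. Timing: compound 1 h, then IL-6 6 h at 37 °C. Signal: reporter luminescence signal.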
AHR activator: activators of human aryl hydrocarbon receptor; P35869; AHR-responsive luciferase reporter cells, luminescence; activation, % at 5 µM; hit rate 2.5% among 320,000; AID 2796; in the data active means activation above about 47%;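 further: 0% = vehicle wells and 100% = reference agonist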
KLK5 inh: inhibitors of human kallikrein 5 | recombinant hK5, fluorogenic AMC substrate cleavage | inhibition, % at 5 µM | hit rate 0.59% among 210,000;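 active means inhibition of 40% or more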;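 further: 0% = enzyme controls without compound and 100% = no-enzyme blanks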
Thrombin inh: blocks human thrombin protease activity. P00734. alpha-thrombin, Boc-VPR-AMC fluorogenic substrate cleavage. inhibition, % at 5 µM. hit rate 0.26% among 220,000. AID 1046;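 active means inhibition at or above 40%; inactive means inhibition below 40%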;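 further: 0% = enzyme with no compound and 100% = wells without enzyme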
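Test system: human alpha-thrombin protein / Dosing: one concentration per compound, 5 µM, with 0.2% DMSO / Medium: pH 7.5 Tris-saline with Tween 20 / Benchmarks: no-compound enzyme wells and no-enzyme blanks / Read-out basis: percent inhibition of thrombin substrate cleavage / Timing: reaction at room temperature / Measured by: fluorescence, ex 355 nm, em 460 nm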
An asterisk follows results filed as active; nt = no result given.

SMILES | FXIIa inh | FXIa inh 1536 | STAT3 act | AHR activator | KLK5 inh | Thrombin inh
O=C(Nc1ccnn1C1CCN(CCCC2CCCC2)CC1)c1ccccc1Cl | nt | nt | nt | -1 | nt | nt
COc1ccc2sc(-c3ccc(SC)cc3)c(/C=C/c3ccc(OC)c(OC)c3)c2c1 | nt | nt | nt | 49* | nt | nt
O=C(NCc1cccnc1)c1cc(Cl)ccc1[N+](=O)[O-] | 8 | 10 | 82 | 74* | -20 | -1
COc1ccc(CCNc2c3ccccc3nc3ccccc23)cc1OC | 11 | 5 | nt | 35 | 1 | 1
O=C(CSc1nc2ccc(Cl)cc2o1)NCc1ccc2c(c1)OCO2 | 24 | 22 | 91 | 7 | 2 | -1

Compound activity (PubChem BioAssay)
